# Results reported in PMC3129651 (Pharmaceutical research, 2010).
# Entries after “also recorded” stand apart in the source; their conditions may differ. Structures can show the parent of a compound that is named as a salt. Where two headings read alike, the source gives them in different places.
# Columns and labels:
# [1] = system: suspended WT rat hepatocytes; assay type: in vitro ADME; conditions: 99mTc-MEB 5μCi/mL, 20μM rifamycin SV, 20μM glycyrrhizic acid, 200μM clonidine, 10μM desipramine, 5μM decynium 22, 10μM ketoprofen
# [2] = system: Oatp; assay type: in vitro ADME; conditions: suspended WT rat hepatocytes; 3H-E217G 1μM; inhibitor 20μM
# [3] = system: Oct; assay type: in vitro ADME; conditions: suspended rat hepatocytes, 14C-TEA 20μM, 20μM glycyrrhizic acid; for initial 14C-TEA uptake in the presence of inhibitor: 200μM clonidine, 10μM desipramine
# [4] = system: WT rat sandwich-cultured hepatocytes; experiment: 20-min efflux study in day 4 WT rat sandwich-cultured hepatocytes; assay type: in vitro ADME
# Procedure, shortened: (§1)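 Male Wistar WT or Mrp2-deficient TR⁻ rat hepatocytes were seeded on collagen I 6-well plates (~1.5 × 10^6 cells/well TR, 1.75 × 10^6 WT), overlaid with Matrigel and used on day 4. They were preloaded for 20 min at 37°C with 99mTc probe (5 μCi/mL) in standard HBSS. Efflux then ran 20 min at 37°C in standard (basolateral) or Ca2+-free HBSS (basolateral + canalicular), with 100 μM MK571, 20 μM GF120918 or 0.6% DMSO. Decay-corrected gamma counts of medium and lysate were taken, and efflux was expressed as % of preloaded mass. n=4 WT, 3 TR livers, triplicate.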
# [5] = system: human sandwich-cultured hepatocytes; experiment: 20-min efflux study in day 7 human sandwich-cultured hepatocytes; assay type: in vitro ADME
# [6] = system: WT sandwich-cultured rat hepatocytes; experiment: 10-min accumulation study; assay type: in vitro ADME; conditions: 2μM GF120918; siNT- and siBcrp-infected rat SCH
# [7] = system: suspended human hepatocytes; assay type: in vitro ADME; conditions: 99mTc-MEB 5μCi/mL, 20μM rifamycin SV, 200μM clonidine, 10μM desipramine, 5μM decynium 22, 10μM ketoprofen
# [8] = system: suspended rat hepatocytes
# [9] = system: suspended rat hepatocytes; experiment: Preliminary uptake time course in suspended rat hepatocytes sampling over 60min
# [10] = biological target: T1, Oat2 (Rattus norvegicus, UniProt Q5RLM2); experiment: 3H-PAH uptake over 60 min in freshly isolated rat hepatocytes; assay type: in vitro ADME; conditions: 50μM MK571 in the incubation medium
# T1 sequence (Q5RLM2 1-535): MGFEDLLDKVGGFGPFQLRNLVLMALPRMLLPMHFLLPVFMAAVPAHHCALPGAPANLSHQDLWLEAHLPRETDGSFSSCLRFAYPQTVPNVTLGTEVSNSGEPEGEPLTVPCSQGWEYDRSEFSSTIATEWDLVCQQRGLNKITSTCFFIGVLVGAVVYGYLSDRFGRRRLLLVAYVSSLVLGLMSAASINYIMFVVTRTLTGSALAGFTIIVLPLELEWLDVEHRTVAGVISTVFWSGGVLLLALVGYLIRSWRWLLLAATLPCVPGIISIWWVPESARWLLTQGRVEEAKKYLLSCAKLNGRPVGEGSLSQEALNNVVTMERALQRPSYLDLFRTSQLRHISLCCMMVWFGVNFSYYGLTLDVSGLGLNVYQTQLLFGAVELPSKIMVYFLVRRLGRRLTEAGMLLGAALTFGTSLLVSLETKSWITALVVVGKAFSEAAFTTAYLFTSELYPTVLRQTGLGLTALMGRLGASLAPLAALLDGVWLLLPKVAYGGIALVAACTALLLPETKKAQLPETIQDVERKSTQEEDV
# [11] = system: OATP1B3; conditions: inhibition of OATP1B3; cited from earlier work
# [12] = system: OCT; experiment: Initial uptake of 14C-TEA in suspended human hepatocytes with inhibitors; assay type: in vitro ADME; conditions: 14C-TEA 20μM, 5μM decynium 22
# [13] = system: OATP; experiment: Initial uptake of 3H-E217G in suspended human hepatocytes with inhibitors; assay type: in vitro ADME; conditions: 3H-E217G 1μM, 20μM rifamycin SV
# [14] = system: TR^− rat sandwich-cultured hepatocytes; assay type: in vitro ADME
# Procedure, shortened: as §1
# [15] = cited from earlier work
# [16] = rats, 0.25 mCi dose, 30 min after intravenous administration; cited from earlier work
# [17] = control WT rat SCH, 5μCi/mL, 20min preload
# [18] = TR- rat SCH, 5μCi/mL, 20min preload
# [19] = human SCH, control, 5μCi/mL, 20min preload
smiles,measurement,setting,value
CC1(C)[C@@H](O[C@H]2O[C@H](C(=O)O)[C@@H](O)[C@H](O)[C@H]2O[C@@H]2O[C@H](C(=O)O)[C@@H](O)[C@H](O)[C@H]2O)CC[C@]2(C)[C@H]3C(=O)C=C4[C@@H]5C[C@@](C)(C(=O)O)CC[C@]5(C)CC[C@@]4(C)[C@]3(C)CC[C@@H]12 [glycyrrhizic acid],initial 99mTc-MEB uptake in the presence of inhibitor,[1],39.5 % of control
same,initial 3H-E217G uptake in the presence of inhibitor,[2],23.8 % of control
same,reduction of 14C-TEA uptake compared to control,[3],62.1%
same,initial 14C-TEA uptake in the presence of inhibitor,[3],37.9 % of control
"COc1cc2c(cc1OC)CN(CCc1ccc(NC(=O)c3cccc4c(=O)c5cccc(OC)c5[nH]c34)cc1)CC2 [GF120918, N-(4-[2-(1,2,3,4-tetrahydro-6,7-dimethoxy-2-isoquinolinyl)ethyl]-phenyl)-9,10-dihydro-5-methoxy-9-oxo-4-acridine carboxamide]",decrease of 99mTc-MIBI basolateral efflux,"[4]; rat SCH, GF120918 20μM",~ 2.3 fold
same,decrease of 99mTc-MIBI canalicular efflux,"[4]; rat SCH, GF120918 20μM",1.5 fold
same,decrease of 99mTc-MIBI basolateral efflux,"[5]; human SCH, GF120918 20μM",~ 2.9 fold
same,decrease of 99mTc-MIBI canalicular efflux,"[5]; human SCH, GF120918 20μM",2.1 fold
same,effect on 99mTc-MIBI BEI and in vitro Clbiliary (biliary excretion),[6],ablated; also recorded: inhibited completely
same,increase in hepatocellular accumulation (cells only) of 99mTc-MIBI,[6],~ 2 fold
Clc1cccc(Cl)c1N=C1NCCN1 [clonidine],initial 99mTc-MEB uptake in the presence of inhibitor,[1],marginal effects
same,initial 99mTc-MEB uptake in the presence of inhibitor,[7],marginal effects
same,initial 14C-TEA uptake in the presence of inhibitor,[3],23.7 % of control
"C[C@]12CC[C@@H]3c4ccc(O)cc4CC[C@H]3[C@@H]1CC[C@@H]2O[C@@H]1O[C@H](C(=O)O)[C@@H](O)[C@H](O)[C@H]1O [^3H-E217G, Estradiol-17-β-D-glucuronide]",linear range of uptake,[8],2.5 min
"CC[N+](CC)(CC)CC [^14C-TEA, tetraethylammonium]",linear range of uptake,[9],5 min
"CN(C)C(=O)CCSC(SCCC(=O)O)c1cccc(/C=C/c2ccc3ccc(Cl)cc3n2)c1 (stereo not shown) [MK571, MK-571 sodium salt]",effect of inhibitor on 3H-PAH uptake,[10],not significantly influenced
same,Ki,[11],600 nM
CCN1/C(=C/c2ccc3ccccc3[n+]2CC)C=Cc2ccccc21.[I-] [decynium 22],initial 99mTc-MEB uptake in the presence of inhibitor,[1],marginal effects
same,initial 99mTc-MEB uptake in the presence of inhibitor,[7],marginal effects
same,initial 14C-TEA uptake in the presence of inhibitor,[12],54.2 % of control
CO[C@H]1/C=C/O[C@@]2(C)Oc3c(C)c(O)c4c(O)c(cc(O)c4c3C2=O)NC(=O)/C(C)=C\C=C\[C@H](C)[C@H](O)[C@@H](C)[C@@H](O)[C@@H](C)[C@H](OC(C)=O)[C@@H]1C [rifamycin SV],initial 99mTc-MEB uptake in the presence of inhibitor,[1],20.7 % of control
same,initial 99mTc-MEB uptake in the presence of inhibitor,[7],35.4 % of control
same,initial 3H-E217G uptake in the presence of inhibitor,[2],15.5 % of control
same,initial 3H-E217G uptake in the presence of inhibitor,[13],51.5 % of control
"Cc1cc(C)c(NC(=O)CN(CC(=O)[O-])CC(=O)[O-])c(C)c1Br.Cc1cc(C)c(NC(=O)CN(CC(=O)[O-])CC(=O)[O-])c(C)c1Br.[99Tc+4] [^99mTc-MEB, ^99mTechnetium-mebrofenin]",basolateral efflux over 20 min,[4]; [17],25.0±6.7 % of total preloaded mass
same,canalicular efflux over 20 min,[4]; [17],15.3±5.7 % of total preloaded mass
same,"hepatocellular content in cell lysate at the end of the 20-min efflux experiment, Rat Inhibitor","[4]; day 4 WT rat SCH, Inhibitor = 100μM MK571 for 99mTc-MEB and 20μM GF120918 for 99mTc-MIBI",63.4 ± 4.8% of the total substrate mass preloaded
same,fraction of basolateral efflux,[4]; rat SCH,62.0 % of total efflux
same,fraction of canalicular efflux,[4]; rat SCH,38.0 % of total efflux
same,total efflux,"[4]; rat SCH, 20-min efflux study design",40.3±5.4%
same,basolateral efflux over 20 min,[14]; [18],31.8±6.2 % of total preloaded mass
same,canalicular efflux over 20 min,[14]; [18],negligible; also recorded: completely ablated
same,"hepatocellular content in cell lysate at the end of the 20-min efflux experiment, Rat TR-","[14]; day 4 TR- rat SCH, n=3",78.8 ± 13.2% of the total substrate mass preloaded
same,"canalicular efflux, human compared to rat SCH",[5]; 20-min efflux,~ 3 fold
same,"hepatocellular content in cell lysate at the end of the 20-min efflux experiment, Human Inhibitor","[5]; day 7 human SCH, Inhibitor = 100μM MK571 for 99mTc-MEB and 20μM GF120918 for 99mTc-MIBI",27.7 ± 0.4% of the total substrate mass preloaded
same,fraction of basolateral efflux,[5]; human SCH,26.7 % of total efflux
same,fraction of canalicular efflux,[5]; human SCH,73.3 % of total efflux
same,total efflux,"[5]; human SCH, 20-min efflux study design",62.4±8.0%
same,basolateral efflux over 20 min,[5]; [19],16.7±0.6 % of total preloaded mass
same,canalicular efflux over 20 min,[5]; [19],45.8±8.6 % of total preloaded mass
same,dose recovered in bile,"[15]; 2.3mCi dose intravenously, healthy human subjects, within 180 min",~ 84%
same,dose recovered in urine,[15]; after 24 hours in humans,~ 1.5 % of the dose
same,dose taken up by the liver,[15]; humans,More than 98%
same,hepatic excretion half-life,[15]; humans,16 min
same,dose recovered in the liver,[16],~ 95%
same,linear range of uptake,[9],1.5 min
